In ChEMBL document CHEMBL5724801, “EUbOPEN Chemogenomics Library - Multiplex” (2024):
Values joined by “and” are separate entries in the source; they are usually repeats but may differ in a detail not shown here. Equal entries are not always repeated.

System: U2OS
Test: Multiplex assay against U2OS
Format: toxicity, cell-based
Settings: human
In short: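 Four dyes were applied at seeding to live cells: Hoechst33342, BioTracker Green Microtubule Cytoskeleton Dye, MitoTracker Red and Annexin V Alexa Fluor 680. Imaging after compound addition used a CQ1 microscope at 37°C and 5% CO2. CellPathfinder machine-learning gating then sorted cells into Hoechst high-intensity objects or normal cells, normal cells into healthy, pyknosed or fragmented nuclei, and pyknosed cells into mitotic or apoptotic, with tubulin, mitochondrial-mass and membrane-permeability phenotypes given as per cents of healthy-nucleus cells.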

[1] = 12 h, 1 µM, compound concentration 1 uM
[2] = 12 h, 10 µM, compound concentration 10 uM
[3] = 24 h, 1 µM, compound concentration 1 uM
[4] = 24 h, 10 µM, compound concentration 10 uM
[5] = 48 h, 1 µM, compound concentration 1 uM
[6] = 48 h, 10 µM, compound concentration 10 uM

## COc1cc(C(=O)N(CCCc2ccccc2)Cc2ccc(CC(=O)O)cc2)cc(OC)c1C
[1]
  Population Apoptotic (%): 95% and 70%
  Population Fragmented Nuclei (%): 29% and 23%
  Population Healthy Nuclei (%): 60% and 65%
  Population Hoechst High Intensity Objects (%): 4%
  Population Membrane Permeable-Phenotype (%): 7% and 8%
  Population Mitochondria Different-Phenotype (%): 4% and 1%
  Population Normal (%): 95%
  Population Pyknosed Nuclei (%): 10% and 11%
  Population Tubulin-Different-Phenotype (%): 4% and 1%
  Total Cell Count: 228 and 93
[2]
  Population Apoptotic (%): 82% and 100%
  Population Fragmented Nuclei (%): 22% and 15%
  Population Healthy Nuclei (%): 71% and 79%
  Population Hoechst High Intensity Objects (%): 0% and 1%
  Population Membrane Permeable-Phenotype (%): 5% and 2%
  Population Mitochondria Different-Phenotype (%): 0% and 3%
  Population Mitotic Cells (%): 17% and 0%
  Population Normal (%): 99% and 98%
  Population Pyknosed Nuclei (%): 6% and 4%
  Population Tubulin-Different-Phenotype (%): 2% and 4%
  Total Cell Count: 262 and 171
[3]
  Population Apoptotic (%): 84% and 73%
  Population Fragmented Nuclei (%): 29% and 22%
  Population Healthy Nuclei (%): 61% and 64%
  Population Hoechst High Intensity Objects (%): 2% and 4%
  Population Membrane Permeable-Phenotype (%): 7% and 2%
  Population Mitochondria Different-Phenotype (%): 6% and 2%
  Population Mitotic Cells (%): 15% and 26%
  Population Normal (%): 97% and 95%
  Population Pyknosed Nuclei (%): 9% and 13%
  Population Tubulin-Different-Phenotype (%): 4% and 0%
  Total Cell Count: 288 and 120
[4]
  Population Apoptotic (%): 94% and 84%
  Population Fragmented Nuclei (%): 18% and 12%
  Population Healthy Nuclei (%): 76% and 80%
  Population Hoechst High Intensity Objects (%): 0% and 2%
  Population Membrane Permeable-Phenotype (%): 7%
  Population Mitochondria Different-Phenotype (%): 2% and 5%
  Population Mitotic Cells (%): 5% and 15%
  Population Normal (%): 99% and 97%
  Population Pyknosed Nuclei (%): 5% and 6%
  Population Tubulin-Different-Phenotype (%): 3% and 5%
  Total Cell Count: 318 and 192
[5]
  Population Apoptotic (%): 86% and 78%
  Population Fragmented Nuclei (%): 23% and 22%
  Population Healthy Nuclei (%): 69% and 64%
  Population Hoechst High Intensity Objects (%): 3% and 6%
  Population Membrane Permeable-Phenotype (%): 5% and 7%
  Population Mitochondria Different-Phenotype (%): 2% and 5%
  Population Mitotic Cells (%): 13% and 21%
  Population Normal (%): 96% and 93%
  Population Pyknosed Nuclei (%): 7% and 12%
  Population Tubulin-Different-Phenotype (%): 4% and 6%
  Total Cell Count: 408 and 159
[6]
  Population Apoptotic (%): 93% and 94%
  Population Fragmented Nuclei (%): 18% and 15%
  Population Healthy Nuclei (%): 75% and 71%
  Population Hoechst High Intensity Objects (%): 1% and 3%
  Population Membrane Permeable-Phenotype (%): 4% and 8%
  Population Mitochondria Different-Phenotype (%): 2% and 1%
  Population Mitotic Cells (%): 6% and 5%
  Population Normal (%): 98% and 96%
  Population Pyknosed Nuclei (%): 6% and 13%
  Population Tubulin-Different-Phenotype (%): 2% and 4%
  Total Cell Count: 504 and 280

## Cc1onc(-c2ccccc2Cl)c1C(=O)N(C)c1ccc(Cl)cc1
[1]
  Population Apoptotic (%): 82% and 78%
  Population Fragmented Nuclei (%): 26% and 10%
  Population Healthy Nuclei (%): 67% and 79%
  Population Hoechst High Intensity Objects (%): 0% and 1%
  Population Membrane Permeable-Phenotype (%): 3% and 4%
  Population Mitochondria Different-Phenotype (%): 2% and 1%
  Population Mitotic Cells (%): 17% and 21%
  Population Normal (%): 99% and 98%
  Population Pyknosed Nuclei (%): 6% and 10%
  Population Tubulin-Different-Phenotype (%): 1% and 3%
  Total Cell Count: 277 and 136
[2]
  Population Apoptotic (%): 79% and 77%
  Population Fragmented Nuclei (%): 28% and 24%
  Population Healthy Nuclei (%): 58% and 56%
  Population Hoechst High Intensity Objects (%): 4% and 0%
  Population Membrane Permeable-Phenotype (%): 12% and 7%
  Population Mitochondria Different-Phenotype (%): 5% and 6%
  Population Mitotic Cells (%): 20% and 22%
  Population Normal (%): 95% and 99%
  Population Pyknosed Nuclei (%): 12% and 19%
  Population Tubulin-Different-Phenotype (%): 5% and 4%
  Total Cell Count: 244 and 113
[3]
  Population Apoptotic (%): 100% and 83%
  Population Fragmented Nuclei (%): 23% and 11%
  Population Healthy Nuclei (%): 70% and 81%
  Population Hoechst High Intensity Objects (%): 0% and 1%
  Population Membrane Permeable-Phenotype (%): 2% and 4%
  Population Mitochondria Different-Phenotype (%): 2% and 5%
  Population Mitotic Cells (%): 0% and 16%
  Population Normal (%): 99% and 98%
  Population Pyknosed Nuclei (%): 5% and 7%
  Population Tubulin-Different-Phenotype (%): 0% and 2%
  Total Cell Count: 328 and 168
[4]
  Population Apoptotic (%): 72% and 64%
  Population Fragmented Nuclei (%): 26% and 20%
  Population Healthy Nuclei (%): 62% and 66%
  Population Hoechst High Intensity Objects (%): 3%
  Population Membrane Permeable-Phenotype (%): 11% and 8%
  Population Mitochondria Different-Phenotype (%): 6% and 7%
  Population Mitotic Cells (%): 27% and 35%
  Population Normal (%): 96%
  Population Pyknosed Nuclei (%): 11% and 13%
  Population Tubulin-Different-Phenotype (%): 4% and 7%
  Total Cell Count: 299 and 129
[5]
  Population Apoptotic (%): 87% and 89%
  Population Fragmented Nuclei (%): 16% and 12%
  Population Healthy Nuclei (%): 75%
  Population Hoechst High Intensity Objects (%): 2% and 1%
  Population Membrane Permeable-Phenotype (%): 4% and 1%
  Population Mitochondria Different-Phenotype (%): 3% and 2%
  Population Mitotic Cells (%): 12% and 10%
  Population Normal (%): 97% and 98%
  Population Pyknosed Nuclei (%): 7% and 11%
  Population Tubulin-Different-Phenotype (%): 2% and 1%
  Total Cell Count: 450 and 252
[6]
  Population Apoptotic (%): 69% and 90%
  Population Fragmented Nuclei (%): 22% and 23%
  Population Healthy Nuclei (%): 67% and 65%
  Population Hoechst High Intensity Objects (%): 3% and 2%
  Population Membrane Permeable-Phenotype (%): 10% and 9%
  Population Mitochondria Different-Phenotype (%): 5%
  Population Mitotic Cells (%): 30% and 10%
  Population Normal (%): 96% and 97%
  Population Pyknosed Nuclei (%): 9% and 11%
  Population Tubulin-Different-Phenotype (%): 4% and 3%
  Total Cell Count: 413 and 182
